Data set [1] concerns A549. Nature of the data set: Antiproliferative activity against human A549 cells assessed as inhibition of cell proliferation at 100 uM incubated for 48 hrs by CCK-8 assay relative to control. It counts as functional. Also noted: scale not given: the % may be the effect or the level left. The procedure, abridged: (§1)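 Cells from ATCC, passaged six times, grown in DMEM with 10% FBS and penicillin/streptomycin at 37 °C under 5% CO2. Seeded at 2500 cells/well, cultured overnight, treated 48 h, viability read by CCK-8. Run in triplicate; values are the mean of three experiments.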
Background: Formazan colour is commonly taken as a measure of viable cells.

In data set [2] the test system is BEAS-2B. Nature of the data set: Cytotoxicity against human BEAS-2B cells incubated for 48 hrs by CCK-8 assay. It is filed as cell-based. The method, boiled down: as §1
Data set [3] deals with T1, NEDD8-activating enzyme E1 catalytic subunit (Homo sapiens, UniProt Q8TBC4).
T1 sequence (Q8TBC4 whole entry): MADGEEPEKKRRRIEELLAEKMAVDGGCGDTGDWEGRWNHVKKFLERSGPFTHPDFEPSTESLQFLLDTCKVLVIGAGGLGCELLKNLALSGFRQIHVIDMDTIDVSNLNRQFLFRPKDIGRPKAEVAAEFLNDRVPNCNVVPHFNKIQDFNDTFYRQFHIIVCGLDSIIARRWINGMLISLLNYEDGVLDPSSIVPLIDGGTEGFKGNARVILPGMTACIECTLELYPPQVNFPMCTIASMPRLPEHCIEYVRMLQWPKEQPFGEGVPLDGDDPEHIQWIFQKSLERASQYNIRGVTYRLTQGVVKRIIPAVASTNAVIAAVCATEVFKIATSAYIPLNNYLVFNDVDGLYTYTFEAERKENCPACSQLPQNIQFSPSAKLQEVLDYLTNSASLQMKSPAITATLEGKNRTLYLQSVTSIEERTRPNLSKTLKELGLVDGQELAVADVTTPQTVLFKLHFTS
The data set can be described thus: Inhibition of NAE (unknown origin)-mediated neddylation assessed as suppression of cullin1-Nedd8 adduct formation preincubated for 10 mins followed by ATP addition and measured after 30 mins by immunoblot analysis. For orientation: In western blotting, separated proteins are transferred to a membrane and probed.

The test system of data set [4] is A549. The data set can be described thus: Antiproliferative activity against human A549 cells incubated for 48 hrs by CCK-8 assay. It counts as functional, cell-based. To be noted: A549, 48 h. The procedure, abridged:
as §1

Data set [5] can be described thus: Cytotoxicity against human […] cells incubated for 48 hrs by CCK-8 assay. It is filed as cell-based. The procedure, abridged:
as §1

The target in data set [6] is T2, NEDD8-activating enzyme E1 regulatory subunit (Homo sapiens) (UniProt Q13564).
T2 sequence (whole entry): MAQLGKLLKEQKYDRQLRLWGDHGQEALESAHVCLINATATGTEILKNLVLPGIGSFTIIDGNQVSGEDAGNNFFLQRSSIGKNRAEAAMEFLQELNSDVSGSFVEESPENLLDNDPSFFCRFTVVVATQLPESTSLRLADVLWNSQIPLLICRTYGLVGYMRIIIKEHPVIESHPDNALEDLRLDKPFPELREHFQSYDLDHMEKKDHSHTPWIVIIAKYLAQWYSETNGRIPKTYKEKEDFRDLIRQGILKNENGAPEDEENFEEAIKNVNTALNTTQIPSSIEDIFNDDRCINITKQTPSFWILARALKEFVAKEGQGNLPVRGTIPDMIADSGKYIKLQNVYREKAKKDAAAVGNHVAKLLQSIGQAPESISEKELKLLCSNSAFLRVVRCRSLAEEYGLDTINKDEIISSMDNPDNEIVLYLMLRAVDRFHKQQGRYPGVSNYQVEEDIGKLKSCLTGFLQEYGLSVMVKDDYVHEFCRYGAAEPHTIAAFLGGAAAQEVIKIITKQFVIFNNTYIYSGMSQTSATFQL
Nature of the data set: Inhibition of NAE (unknown origin)-mediated neddylation assessed as suppression of cullin1-Nedd8 adduct formation at 25 uM preincubated for 10 mins followed by ATP addition and measured after 30 mins by immunoblot analysis relative to control. To be noted: time 40.0 min.

Data set [7] deals with NCI-H1299. Nature of the data set: Antiproliferative activity against human H1299 cells incubated for 48 hrs by CCK-8 assay. It counts as functional, cell-based. To be noted: NCI-H1299, 48 h. The procedure, abridged: as §1
Data set [8] in a line: Toxicity in nude mouse assessed as effect on body weight at 30 mg/kg, qd after 24 days. It is filed as organism-based. Conditions: in vivo, 576 h, time 24 day. The method, boiled down: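 Female nude mice were inoculated subcutaneously with 2×10^6 A549 cells in 0.1 mL PBS. At tumor volume 70–100 mm³, mice were randomized into 5 groups of 6. Dosing was ip or oral gavage, once daily on a 5-days-on/2-days-off schedule, with 10% 2-hydroxypropyl-β-cyclodextrin/water as vehicle control. Body weight and tumor volume were measured every two days; tumors were weighed at sacrifice. Significance by two-tailed Student's t-test.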

Here are results for three molecules from ChEMBL document CHEMBL4732082, “Development of novel benzimidazole-derived neddylation inhibitors for suppressing tumor growth invitro and invivo” (Eur J Med Chem, 2021).

In general, IC50 refers to the concentration at which inhibition is half-maximal. By inhibition is commonly meant the change of the read-out against control, counted positive when it falls.

For the molecule `CCOc1nc2cccc(C(=O)NCCc3c[nH]c4ccccc34)c2n1Cc1ccc(-c2ccccc2-c2nnn[nH]2)cc1`, the Activity in data set [1] came to 71.6%. Further, the IC50 in data set [2] stood at 37.9 µM; in data set [3], 9.94 µM; in data set [4] it was 19.1 µM; in data set [5], 44.7 µM; in data set [7] it was 18.2 µM. Moreover, the inhibition in data set [6] was determined as 74.7%.

Regarding `CCOc1nc2cccc(C(=O)NCCc3cc(Cl)ccc3Cl)c2n1Cc1ccc(-c2ccccc2-c2nnn[nH]2)cc1`, in data set [1], the Activity amounted to 77.6%. Further, the half-inhibitory concentration (IC50) in data set [2] amounted to 80.8 µM; in data set [3] it was 6.67 µM; in data set [4], 39.3 µM; in data set [5], 64.9 µM; in data set [7], 36.7 µM. In addition, in data set [6], the inhibition worked out at 82.9%.

As to `CCOc1nc2cccc(C(=O)OC(C)OC(=O)OC3CCCCC3)c2n1Cc1ccc(-c2ccccc2-c2nnn[nH]2)cc1` (stereo unspecified) [CANDESARTAN CILEXETIL], the IC50 in data set [3] turned out to be 16.4 µM. Moreover, the Activity entry in data set [8] is “Non-Toxic”.
